Active and inactive are the calls of the source. No cut-off for these calls is given here.
What was measured:
HL-60 = assay: Cytotoxicity against human HL60 cells assessed as growth inhibition after 2 days by MTT assay; type: functional, cell-based; details: HL-60, 48 h
Saccharomyces cerevisiae [1] = assay: Antimicrobial activity against Saccharomyces cerevisiae YCG198 harboring Saccharomyces cerevisiae Y8205 MATalpha PDR1delta::NAT PDR3 delta::URA3 assessed as growth inhibition at 100 uM after 18 hrs; type: functional; details: YCG198, 18 h, read-out: GI
Outline: (§1)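 Stationary-phase yeast grown in synthetic complete medium, diluted to 5 × 10^5 cells/mL, then exposed 18 h at 30 °C to seven-point half-log dilutions from DMSO stocks (final 100 to 0.01 μM; one extended series topped at 300 μM). DMSO (1% or 3%) served as control. Growth was read as OD590, and residual growth = OD/OD_DMSO × 100. Mean ± standard error of two independent experiments in triplicate; IC50 from curve fit.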

Saccharomyces cerevisiae [2] = assay: Antimicrobial activity against Saccharomyces cerevisiae YCG198 harboring Saccharomyces cerevisiae Y8205 MATalpha PDR1delta::NAT PDR3 delta::URA3 assessed as growth inhibition after 18 hrs; type: functional, organism-based; details: YCG198, 18 h; outline: as §1
Saccharomyces cerevisiae [3] = assay: Antimicrobial activity against wild type Saccharomyces cerevisiae YCG117 harboring Saccharomyces cerevisiae Y8205 MATalpha ura3delta0::NAT assessed as growth inhibition at 0.01 to 100 uM after 18 hrs; type: functional, organism-based; outline: as §1
Saccharomyces cerevisiae [4] = assay: Antimicrobial activity against Saccharomyces cerevisiae YCG198 harboring Saccharomyces cerevisiae Y8205 MATalpha PDR1delta::NAT PDR3 delta::URA3 assessed as growth inhibition at 0.01 to 100 uM after 18 hrs; type: functional, organism-based; outline: as §1

COc1c(O)c(C)c(C/C=C(\C)CCCCCCc2ccccc2)oc1=O [LEHUALIDE F]
IC50 (HL-60): 6.2 µM | inhibition of growth at 100 µM (Saccharomyces cerevisiae [1]): 60% | IC50 (Saccharomyces cerevisiae [2]): 44 µM

COc1c(O)c(C)c(C/C=C(\C)CCCCCCCCc2ccccc2)oc1=O [LEHUALIDE G]
IC50 (HL-60): 5.4 µM | inhibition of growth at 100 µM (Saccharomyces cerevisiae [1]): 68% | growth inhibition (GI) (Saccharomyces cerevisiae [3]): inactive

COc1c(C)c(CCCCCCCCCCSC(C)=O)oc(=O)c1OC [LEHUALIDE H]
IC50 (HL-60): 14.6 µM | growth inhibition (GI) (Saccharomyces cerevisiae [4]): inactive | growth inhibition (GI) (Saccharomyces cerevisiae [3]): inactive

COc1c(C)c(CCCCCCCCCCSC)oc(=O)c1OC [LEHUALIDE I]
IC50 (HL-60): 10.8 µM | inhibition of growth at 100 µM (Saccharomyces cerevisiae [1]): 67% | growth inhibition (GI) (Saccharomyces cerevisiae [3]): inactive
